Assay results published in ChEMBL document CHEMBL1130425, “An orally bioavailable pyrrolinone inhibitor of HIV-1 protease: computational analysis and X-ray crystal structure of the enzyme complex” (J Med Chem, 1997).

Key:
[1] = target: Human immunodeficiency virus type 1 protease (Human immunodeficiency virus 1) (UniProt Q72874); test: Cellular antiviral activity against HIV-1 Protease
[2] = target: Human immunodeficiency virus type 1 protease (Human immunodeficiency virus 1, UniProt Q72874); test: Inhibition of HIV-1 protease
[3] = Ratio of CIC95 to IC50 values
Summary of the method: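 Ratio computed by dividing the cellular antiviral CIC95 by the IC50 from the purified HIV-1 protease inhibition assay, both in nM.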

SMILES | IC95 [1] [nM] | IC50 [2] [nM] | Ratio [3]
CC(C)(C)OC(=O)N[C@@H](Cc1ccccc1)[C@@H](O)C[C@]1(Cc2ccccc2)N=CC(C2c3ccccc3C[C@H]2O)=C1O (some centres undefined) | 800 | 11.9 | –
O=C(N[C@@H](Cc1ccccc1)[C@@H](O)C[C@]1(Cc2ccccc2)N=CC(C2c3ccccc3C[C@H]2O)=C1O)O[C@H]1CCOC1 (some centres undefined) | 100 | 2 | –
CC(C)(C)OC(=O)N[C@@H](Cc1ccccc1)[C@@H](O)C[C@]1(Cc2ccc(O)cc2)N=CC(C2c3ccccc3C[C@H]2O)=C1O (some centres undefined) | – | 6 | –
CC(C)C[C@H](NC(=O)[C@H](Cc1ccccc1)C[C@H](O)[C@H](Cc1ccccc1)NC(=O)OC(C)(C)C)C(=O)N[C@@H](Cc1ccccc1)C(N)=O | – | – | 10000
CC(C)(C)OC(=O)N[C@@H](Cc1ccccc1)[C@@H](O)C[C@@](C)(Cc1ccccc1)C(=O)NC1c2ccccc2C[C@H]1O (single isomer, unassigned) | – | 7 | –
CC(C)(C)OC(=O)N[C@@H](Cc1ccccc1)[C@@H](O)CC1(Cc2ccccc2)CCN(C2c3ccccc3C[C@H]2O)C1=O (single isomer, unassigned) | – | 86 | –
O=C(N[C@@H](Cc1ccccc1)[C@@H](O)C[C@@H](Cc1ccccc1)C(=O)NC1c2ccccc2C[C@H]1O)OC1CCOC1 (single isomer, unassigned) | 3 | 0.03 | 100
CN(C(=O)[C@H](Cc1ccccc1)C[C@H](O)[C@H](Cc1ccccc1)NC(=O)OC(C)(C)C)C1c2ccccc2C[C@H]1O (single isomer, unassigned) | – | 186 | –
CC(C)(C)NC(=O)[C@@H]1CN(Cc2cccnc2)CCN1C[C@@H](O)C[C@@H](Cc1ccccc1)C(=O)NC1c2ccccc2C[C@H]1O (single isomer, unassigned) | 25 | – | –
CC(C)(C)OC(=O)N[C@@H](Cc1ccccc1)[C@@H](O)C[C@@H](Cc1ccccc1)C(=O)NC1c2ccccc2C[C@H]1O (single isomer, unassigned) | – | – | 1330
